Hits are enriched below; roughly 1.3% of the tested compounds scored in any of these assays.
JMJD2C inh: inhibitors of GASC-1 histone demethylase, primary screen, biochemical, fluorescence, DELFIA europium | Lysine-specific demethylase 4C (Homo sapiens), Q9H3R0 | GST-JMJD2C(1-420) H3K9me3 demethylation | inhibition, % at 2.35 µM | 330,000 tested, 0.069% active | AID 2099, 2009;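 active = more than half of a compound's replicate wells show inhibition beyond 50%, single wells judged on their own value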;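 note: signal counts dimethyl H3K9 product captured on neutravidin plate; 0% = median of DMSO wells and 100% = 0.3 times that DMSO median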
NR2E3 ag-1: inhibitors of NR2E3-RetCOR corepressor binding, primary screen, NR2E3 agonist project, biochemical, TR-FRET, GST-NR2E3, biotin-RetCOR; Photoreceptor-specific nuclear receptor (Homo sapiens), Q9Y5X4; 1536-well; inhibition of corepressor binding, % at 4.78 µM; 320,000 tested, 0.12% active;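 active = percent inhibition above the cutoff of mean plus 3 SD of all tested compounds, set per screening campaign, cut at about 20% in these data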;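 note: 0% = DMSO wells and 100% = biotin wells as full block of FRET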
Target sequence (Q9Y5X4 whole entry, looked up): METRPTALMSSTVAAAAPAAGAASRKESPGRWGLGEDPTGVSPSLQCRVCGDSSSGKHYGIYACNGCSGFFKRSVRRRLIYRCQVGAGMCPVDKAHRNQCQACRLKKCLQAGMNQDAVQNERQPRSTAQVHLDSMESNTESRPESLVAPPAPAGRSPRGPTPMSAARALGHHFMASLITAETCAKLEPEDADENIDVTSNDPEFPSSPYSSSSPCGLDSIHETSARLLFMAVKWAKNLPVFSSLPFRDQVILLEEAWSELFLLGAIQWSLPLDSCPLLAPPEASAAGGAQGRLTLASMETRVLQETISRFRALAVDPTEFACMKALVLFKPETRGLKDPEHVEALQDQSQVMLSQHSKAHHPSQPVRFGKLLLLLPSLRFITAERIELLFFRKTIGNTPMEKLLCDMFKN
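Material: NR2E3–RetCOR corepressor complex / Amount: 1.35 nM GST-NR2E3 / Medium: Tris pH 7.5 / Compound: single nominal compound dose of 4.8 µM / Incubation: 5 h at 4 °C / Technique: TR-FRET, Eu(K)-anti-GST donor, streptavidin-D2 acceptor, ex 340, em 617/671 nm / Read-out basis: percent loss of FRET ratio relative to control wells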
Furin inh: human furin inhibitors, primary screen, biochemical, fluorescence intensity; purified furin, fluorogenic substrate cleavage; inhibition, % at 20 µM or 30 µM; 220,000 tested, 0.061% active; in the data active = inhibition above about 25%
PGE2 EP2 inh: human EP2 receptor antagonists, primary screen, TR-FRET cAMP, C6 glioma cells. AID 1422, 2008. 260,000 tested, 0.52% active. C6 glioma cells expressing human EP2; cells stimulated with saturating PGE2. inhibition, % at 25 µM;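 active = percent inhibition above 40 after rounding to a whole number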;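 note: rat C6 glioma host cells with rolipram phosphodiesterase inhibitor present; the protocol text gives 20 µM as final concentration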
EP2 modulator: EP2 receptor modulators, cAMP readout, primary screen, cell-based, HTRF cAMP, PGE2 stimulation; Prostaglandin E2 receptor EP2 subtype (Homo sapiens), P43116; EP2-expressing cells, cAMP HTRF FRET, PGE2 co-stimulation; induction, % at 25 µM; 260,000 tested, 0.83% active;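 active = compounds whose cAMP rise, as percent of the full-agonist control response, exceeds 60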;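 note: rat C6 glioma line stably carrying human EP2 under a CMV promoter; the protocol text gives 20 µM as final concentration; 100% = response of wells given 1 µM PGE2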
NR2E3 ag-2: NR2E3 agonists in two-hybrid cells, primary screen, cell-based, luminescence, CHO-S, Gal4-NCOR/VP16-NR2E3. luciferase. inhibition of corepressor binding, % at 3.98 µM. Photoreceptor-specific nuclear receptor (Homo sapiens), Q9Y5X4. 360,000 tested, 0.35% active;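 active = inhibition above the mean of all tested compounds plus 3 SD, cut at about 70% in these data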;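 note: 0% = DMSO with NR2E3 transfected cells and 100% = cells lacking NR2E3 construct; higher means lower luciferase signal from less NR2E3 corepressor binding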
NR2E3 ag confirm: NR2E3 agonist confirmation in cells, cell-based, luminescence, CHO-S two-hybrid; shares compounds with NR2E3 ag-2; CHO-S mammalian two-hybrid NR2E3-NCOR, luciferase luminescence; inhibition, % at 3.98 µM; 2,300 tested, 51% active; AID 624378, 2012;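 active = average inhibition above a cutoff equal to the mean inhibition of all tested compounds plus one SD, cut at about 70% in these data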;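 note: 0% = DMSO in NR2E3 cells and 100% = DMSO in cells lacking NR2E3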
VP16 counter: GAL4-VP16 reporter modulators, confirmation, counter-screen for NR2E3 agonist project, cell-based, luminescence, CHO-S, high throughput | inhibition, % at 3.98 µM | shares compounds with NR2E3 ag-2 | CHO-S GAL4-VP16 luciferase reporter | 2,300 tested, 29% active;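 active = mean inhibition above a cutoff equal to the average over all tested compounds plus one standard deviation, cut at about 70% in these data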;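 note: luciferase from a UAS reporter driven by GAL4-VP16 transactivation; 0% = DMSO with VP16-transfected cells and 100% = DMSO with cells lacking VP16; higher means less reporter light so more repression of VP16 activity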
* = called active by the depositor; x = not tested or not shown.

SMILES	JMJD2C inh	NR2E3 ag-1	Furin inh	PGE2 EP2 inh	EP2 modulator	NR2E3 ag-2	NR2E3 ag confirm	VP16 counter
CCCn1nnc(NC(=O)COc2ccc(C(C)C)cc2)n1	x	x	x	4.5	-44.9	x	x	x
O=C(NCCc1nc(-c2cccnc2)n[nH]1)C(c1ccccc1)C1CCCC1 (stereo unspecified)	x	x	x	x	2.6	x	x	x
Cc1ccc(-c2nc(CS(=O)(=O)CC(=O)N3CCCCCC3)c(C)o2)cc1	-6.0	-1.9	-20.5	8.5	3.5	51.3	7.2	53.5
Cc1ccc(-c2nn3c(C)nnc3s2)cc1NC(=O)c1ccc2ccccc2c1	x	x	x	6.5	-7.5	x	x	x
CCCCCc1ccc(CC(=O)Nn2c(C)nc3ccccc3c2=O)cc1	2.2	0.4	-13.6	10.4	8.8	63.6	75.8*	70.0
COc1cccc(/C=N/Nc2nc(Nc3ccccc3)nc(-n3nc(C)cc3C)n2)c1O	-3.9	2.7	-6.1	27.0	-34.2	94.6*	2.6	-21.7
CCn1c(N2CCC(C(=O)NCc3cccc(F)c3)CC2)nc2ccccc21	x	x	x	6.8	-78.3	x	x	x
O=C(NCCCc1ccccc1)c1cc([N+](=O)[O-])ccc1Cl	115.5	6.1	-12.5	8.2	-23.2	-6.1	x	x
Cc1ccc(Cl)cc1N1CCN(C(=O)COc2ccc(S(=O)(=O)NC(C)C)cc2)CC1	-0.5	2.7	-28.8	11.9	-6.6	55.8	63.9	41.9
COc1ccc(C2=Nn3c(nnc3-c3ccco3)SC2)cc1	4.0	-0.8	-20.5	6.9	33.4	-14.6	x	x
Cc1cc(C(=O)COC(=O)c2ccc(O)cc2O)c(C)n1-c1ccc(OC(F)F)cc1	x	x	x	x	x	54.8	3.1	25.0
Cc1csc2c(N3CCN(C(=O)Nc4ccc(OC(F)(F)F)cc4)CC3)ncnc12	-12.6	0.8	-13.3	10.1	-36.9	62.6	90.1*	71.2*
CN(C)Cc1cc(C(C)(C)c2ccccc2)ccc1O	x	x	x	x	x	-3.0	x	x
COc1ccc(-c2nc(N)n[nH]2)cc1	1.7	-0.2	-24.7	13.6	0.4	-2.4	x	x
CCOc1ccc(CN(C)c2ccc(S(=O)(=O)N3CCN(C)CC3)cc2[N+](=O)[O-])cc1OC	-5.1	3.1	x	x	x	65.7	77.6*	68.5
O=C(Nc1ccc(Oc2ccccc2)cc1)c1csc([C@H]2C[C@H](O)[C@@H](CO)O2)n1	x	x	x	x	x	47.6	77.6*	60.5
c1ccc(-c2cc(-c3ccc(N4CCOCC4)cc3)nc3ccccc23)cc1	13.7	0.8	-11.5	8.8	0.7	11.2	x	x
Cc1cc(C(=O)C(C)OC(=O)c2ccc(NC(=O)CC#N)cc2)c(C)n1-c1ccccc1 (stereo unspecified)	2.5	1.6	x	x	x	50.3	-16.8	-8.8
Cc1ccc2c(c1)cc(C)c1nn(CC(=O)N3CCCCC3)c(=O)n12	x	x	x	5.1	-23.4	x	x	x
CCOC(=O)c1c(NC(=O)CS)sc2c1CCCC2	x	x	x	9.8	14.0	x	x	x
Cc1ccc(NS(=O)(=O)c2ccc(-n3cccn3)cc2)cc1C	3.6	3.9	x	x	x	56.8	59.0	52.3
Cc1cc(C)c(S(=O)(=O)N2CCC(C(=O)NC3CCCCC3)CC2)c(C)c1	x	x	x	15.0	-53.8	x	x	x
CC(=O)Nc1ccc(NC(=O)CSc2nnc(-c3ccco3)n2C)cc1	x	x	x	6.9	-29.0	x	x	x
Cc1ccc(-n2nc3c(=O)n(C(C)C(=O)NCCC4=CCCCC4)nc(C)c3c2C)cc1 (stereo unspecified)	-11.4	-1.6	x	x	x	51.3	11.7	40.6
COc1cc(NS(=O)(=O)c2ccc(-n3cccn3)cc2)cc(OC)c1	x	x	x	x	x	51.2	54.9	47.5

Compound activity: PubChem BioAssay, several laboratories
